Reference: ChEMBL document CHEMBL2375242, “Synthesis of (S)-FTY720 vinylphosphonate analogues and evaluation of their potential as sphingosine kinase 1 inhibitors and activators” (Bioorg Med Chem, 2013)
Blank lines part the entries; values can stand above or below the compound they belong to. Calls of active or inactive are those of the source. The calls are words filed in the database; no cut-off is given here.

Experiments:
[1] = biological target: T1, Sphingosine kinase 1 (Homo sapiens, UniProt Q9NYA1); assay: Activity at recombinant GFP-tagged SK1 (unknown origin) expressed in HEK293 cells at 50 uM after 30 mins by Cerenkov counting analysis; type: cell-based
T1 sequence (Q9NYA1 whole entry): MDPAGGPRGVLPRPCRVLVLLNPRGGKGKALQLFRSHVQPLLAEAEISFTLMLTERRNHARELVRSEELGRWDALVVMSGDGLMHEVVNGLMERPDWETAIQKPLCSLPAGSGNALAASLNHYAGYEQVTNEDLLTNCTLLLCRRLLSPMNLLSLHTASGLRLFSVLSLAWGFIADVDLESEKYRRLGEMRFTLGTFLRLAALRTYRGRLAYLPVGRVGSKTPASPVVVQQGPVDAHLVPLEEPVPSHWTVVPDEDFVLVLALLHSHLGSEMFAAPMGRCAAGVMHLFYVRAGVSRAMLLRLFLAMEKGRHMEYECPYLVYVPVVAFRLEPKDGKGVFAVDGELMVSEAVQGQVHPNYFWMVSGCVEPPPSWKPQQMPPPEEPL

[2] = biological target: T1, Sphingosine kinase 1; assay: Inhibition of recombinant GFP-tagged SK1 (unknown origin) expressed in HEK293 cells using sphingosine as substrate at 50 uM after 30 mins by Cerenkov counting analysis relative to control; type: cell-based
How it was run: (§1)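 Lysate of HEK 293 cells stably overexpressing GFP-SK1 (30 μg protein) was incubated for 30 min at 30 °C with 3 μM sphingosine (Km) in Triton X-100 and 250 μM [γ-32P]ATP in 10 mM MgCl2, at pH 7.4 Tris buffer with phosphatase and protease inhibitors. Compounds were in DMSO; the control was 5% DMSO. [32P]-S1P was extracted into 1-butanol/KCl and measured by Cerenkov counting. Activity is % of the sphingosine-alone control, n = 3, mean ± S.E.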

[3] = biological target: T1, Sphingosine kinase 1; assay: Uncompetitive inhibition of recombinant SK1 (unknown origin) expressed in HEK293 cells after 15 to 20 mins by Cornish-Bowden plot analysis in presence of sphingosine; type: cell-based
[4] = biological target: T1, Sphingosine kinase 1; assay: Uncompetitive inhibition of SK1 (unknown origin) in presence of ATP
[5] = biological target: T1, Sphingosine kinase 1; assay: Competitive inhibition of SK1 (unknown origin) in presence of ATP
[6] = biological target: T1, Sphingosine kinase 1; assay: Inhibition of recombinant GFP-tagged SK1 (unknown origin) expressed in HEK293 cells using sphingosine as substrate at 50 uM after 30 mins by Cerenkov counting analysis relative to control
[7] = biological target: T1, Sphingosine kinase 1; assay: Activation of recombinant GFP-tagged SK1 (unknown origin) expressed in HEK293 cells using sphingosine as substrate above 50 uM after 30 mins by Cerenkov counting analysis; type: cell-based; how it was run: as §1
[8] = biological target: T1, Sphingosine kinase 1; assay: Activation of recombinant GFP-tagged SK1 (unknown origin) expressed in HEK293 cells using sphingosine as substrate at 50 uM after 30 mins by Cerenkov counting analysis relative to control; type: cell-based; how it was run: as §1
[9] = biological target: T1, Sphingosine kinase 1; assay: Activation of recombinant GFP-tagged SK1 (unknown origin) expressed in HEK293 cells using sphingosine as substrate after 30 mins by Cerenkov counting analysis; type: cell-based
How it was run: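 Enzyme source: lysates (30 μg) of HEK 293 cells stably overexpressing GFP-SK1, cultured in DMEM/10% FCS with geneticin. Reaction run 30 min at 30 °C with 3 μM sphingosine in Triton X-100 (0.063% final) and 250 μM [γ-32P]ATP in 10 mM MgCl2, pH 7.4 Tris buffer. Compound added in DMSO; control is 5% DMSO, set as 100% activity. [32P]-S1P is extracted into butanol and read by Cerenkov counting. EC50 from concentration-response, n = 3.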

SMILES: CCCCCCCCc1ccc(CC[C@](N)(/C=C/P(=O)(O)O)CO)cc1
Kiuc [3]: 14.5 µM
Kiuc [4]: 65 µM
Kic [5]: 10 µM
inhibition [6]: 62.7%

SMILES: CCCCCCCCc1ccc(CC[C@](/C=C/P(=O)(O)O)(CO)N=[N+]=[N-])cc1
Activity [7]: inactive
Activity [1]: inactive
Activity [8]: 30%
EC50 [9]: 8.3 µM

SMILES: CCCCCCCCc1ccc(CC[C@](/C=C/P(=O)(O)O)(CF)N=[N+]=[N-])cc1
Activity [1]: inactive
Activity [8]: 30%
EC50 [9]: 5.7 µM

Further lines, results first:

Activity [1]: inactive
inhibition [2]: inactive
SMILES: CCCCCCCCc1ccc(CC[C@](N)(/C=C/C(=O)O)CO)cc1

Activity [1]: inactive
inhibition [2]: 20%
SMILES: CCCCCCCCc1ccc(CC[C@](N)(/C=C/P(=O)(O)O)CF)cc1

Activity [1]: inactive
inhibition [2]: 35%
SMILES: CCCCCCCCc1ccc(CC[C@]2(N)CCC(=O)OC2)cc1
